This is an account of results in ChEMBL document CHEMBL4387713, “Galloyl Carbohydrates with Antiangiogenic Activity Mediated by Capillary Morphogenesis Gene 2 (CMG2) Protein Binding” (J Med Chem, 2019).

Structures are written as SMILES.

The first data set deals with Anthrax toxin receptor 2 (Homo sapiens, UniProt P58335, C178A/R40C). Nature of the data set: Inhibition of AF488-labelled PA binding to AF546- labelled GST-tagged CMG2 R40C/C178A double mutant (unknown origin) expressed in Escherichia coli BL21 DE3 measured after 4 hrs by FRET assay.
Chain of Anthrax toxin receptor 2 (P58335 whole entry, looked up, stated change not applied): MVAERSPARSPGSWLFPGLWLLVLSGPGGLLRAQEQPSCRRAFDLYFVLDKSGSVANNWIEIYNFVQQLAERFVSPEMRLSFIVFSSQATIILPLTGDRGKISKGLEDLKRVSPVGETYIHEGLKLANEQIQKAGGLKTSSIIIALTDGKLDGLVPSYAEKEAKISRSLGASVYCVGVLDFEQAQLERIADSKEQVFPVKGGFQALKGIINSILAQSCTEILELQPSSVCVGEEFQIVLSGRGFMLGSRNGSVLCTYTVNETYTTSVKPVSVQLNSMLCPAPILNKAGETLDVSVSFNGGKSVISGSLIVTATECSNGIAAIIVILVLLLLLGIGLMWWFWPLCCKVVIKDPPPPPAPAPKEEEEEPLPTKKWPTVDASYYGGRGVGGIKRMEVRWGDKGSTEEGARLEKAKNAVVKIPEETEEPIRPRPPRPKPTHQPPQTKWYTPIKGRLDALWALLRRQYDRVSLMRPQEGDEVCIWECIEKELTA
Conditions: not given
Broadly, the IC50 is the concentration that inhibits the measured activity by half. High values mean lower potency, low ones higher potency. Take `O=C(OC[C@H]1OC(OC(=O)c2ccc(O)c(O)c2O)[C@H](OC(=O)c2ccc(O)c(O)c2O)[C@@H](OC(=O)c2ccc(O)c(O)c2O)[C@@H]1OC(=O)c1ccc(O)c(O)c1O)c1ccc(O)c(O)c1O` (stereo partly drawn): the half-inhibitory concentration (IC50) was 3420 nM.

In turn, `O=C(O[C@@H]1OC[C@@H](OC(=O)c2ccc(O)c(O)c2O)[C@@H](OC(=O)c2ccc(O)c(O)c2O)[C@H]1OC(=O)c1ccc(O)c(O)c1O)c1ccc(O)c(O)c1O` yielded an IC50 above 10000 nM.

The molecule `O=C(OC[C@H]1O[C@@H](OC(=O)c2cc(O)c(O)c(O)c2)[C@@H](OC(=O)c2cc(O)c(O)c(O)c2)[C@@H](OC(=O)c2cc(O)c(O)c(O)c2)[C@@H]1OC(=O)c1cc(O)c(O)c(O)c1)c1cc(O)c(O)c(O)c1` yielded an IC50 of 58 nM.

As to `O=C(OC[C@H]1O[C@H](OC(=O)c2cc(O)c(O)c(O)c2)[C@@H](OC(=O)c2cc(O)c(O)c(O)c2)[C@@H](OC(=O)c2cc(O)c(O)c(O)c2)[C@@H]1OC(=O)c1cc(O)c(O)c(O)c1)c1cc(O)c(O)c(O)c1`, the IC50 amounted to 100 nM.

`O=C(OC[C@H]1O[C@H](O[C@H]2O[C@H](COC(=O)c3cc(O)c(O)c(O)c3)[C@@H](OC(=O)c3cc(O)c(O)c(O)c3)[C@H](OC(=O)c3cc(O)c(O)c(O)c3)[C@H]2OC(=O)c2cc(O)c(O)c(O)c2)[C@@H](OC(=O)c2cc(O)c(O)c(O)c2)[C@@H](OC(=O)c2cc(O)c(O)c(O)c2)[C@@H]1OC(=O)c1cc(O)c(O)c(O)c1)c1cc(O)c(O)c(O)c1` displayed an IC50 above 10000 nM.

In turn, `O=C(OC[C@H]1O[C@H](O[C@H]2O[C@H](COC(=O)c3ccc(O)c(O)c3O)[C@@H](OC(=O)c3ccc(O)c(O)c3O)[C@H](OC(=O)c3ccc(O)c(O)c3O)[C@H]2OC(=O)c2ccc(O)c(O)c2O)[C@@H](OC(=O)c2ccc(O)c(O)c2O)[C@@H](OC(=O)c2ccc(O)c(O)c2O)[C@@H]1OC(=O)c1ccc(O)c(O)c1O)c1ccc(O)c(O)c1O` registered an IC50 above 10000 nM.

`O=C(O[C@@H]1OC[C@@H](OC(=O)c2cc(O)c(O)c(O)c2)[C@@H](OC(=O)c2cc(O)c(O)c(O)c2)[C@H]1OC(=O)c1cc(O)c(O)c(O)c1)c1cc(O)c(O)c(O)c1`: the IC50 was above 10000 nM.

As to `O=C(OC[C@H]1OC(O)[C@H](OC(=O)c2cc(O)c(O)c(O)c2)[C@@H](OC(=O)c2cc(O)c(O)c(O)c2)[C@H]1OC(=O)c1cc(O)c(O)c(O)c1)c1cc(O)c(O)c(O)c1` (stereo partly drawn), the IC50 worked out at 167 nM.

Turning to `O=C(OC[C@H]1O[C@@H](OC(=O)c2cc(O)c(O)c(O)c2)[C@H](OC(=O)c2cc(O)c(O)c(O)c2)[C@@H](OC(=O)c2cc(O)c(O)c(O)c2)[C@@H]1OC(=O)c1cc(O)c(O)c(O)c1)c1cc(O)c(O)c(O)c1` [PENTAGALLOYL GLUCOSE], the IC50 was determined as 607 nM.

The molecule `O=C(O[C@H]1OC[C@@H](OC(=O)c2ccc(O)c(O)c2O)[C@@H](OC(=O)c2ccc(O)c(O)c2O)[C@H]1OC(=O)c1ccc(O)c(O)c1O)c1ccc(O)c(O)c1O` had a half-maximal inhibitory concentration (IC50) above 10000 nM.

Regarding `O=C(OC[C@H]1O[C@H](OC(=O)c2ccc(O)c(O)c2O)[C@@H](OC(=O)c2ccc(O)c(O)c2O)[C@@H](OC(=O)c2ccc(O)c(O)c2O)[C@@H]1OC(=O)c1ccc(O)c(O)c1O)c1ccc(O)c(O)c1O`, the IC50 is above 10000 nM.

Regarding `O=C(OC[C@H]1O[C@H](O[C@H]2[C@H](OC(=O)c3cc(O)c(O)c(O)c3)[C@@H](OC(=O)c3cc(O)c(O)c(O)c3)[C@H](OC(=O)c3cc(O)c(O)c(O)c3)O[C@@H]2COC(=O)c2cc(O)c(O)c(O)c2)[C@H](OC(=O)c2cc(O)c(O)c(O)c2)[C@@H](OC(=O)c2cc(O)c(O)c(O)c2)[C@@H]1OC(=O)c1cc(O)c(O)c(O)c1)c1cc(O)c(O)c(O)c1`, the IC50 was above 10000 nM.

`O=C(OCC(OC(=O)c1ccc(O)c(O)c1O)[C@@H]1O[C@H](OC(=O)c2ccc(O)c(O)c2O)[C@H](OC(=O)c2ccc(O)c(O)c2O)[C@H]1OC(=O)c1ccc(O)c(O)c1O)c1ccc(O)c(O)c1O` (single isomer, unassigned) gave a half-maximal inhibitory concentration (IC50) above 10000 nM.

Molecule `O=C(OC[C@H]1O[C@H](O[C@H]2[C@H](OC(=O)c3ccc(O)c(O)c3O)[C@@H](OC(=O)c3ccc(O)c(O)c3O)[C@H](OC(=O)c3ccc(O)c(O)c3O)O[C@@H]2COC(=O)c2ccc(O)c(O)c2O)[C@H](OC(=O)c2ccc(O)c(O)c2O)[C@@H](OC(=O)c2ccc(O)c(O)c2O)[C@@H]1OC(=O)c1ccc(O)c(O)c1O)c1ccc(O)c(O)c1O` came in with an IC50 of 1160 nM.

With `O=C(OC[C@H]1O[C@@H](OC(=O)c2ccc(O)c(O)c2O)[C@@H](OC(=O)c2ccc(O)c(O)c2O)[C@@H](OC(=O)c2ccc(O)c(O)c2O)[C@@H]1OC(=O)c1ccc(O)c(O)c1O)c1ccc(O)c(O)c1O`, the IC50 came to 132 nM.

A further data set concerns EA.hy 926. In words: Antimigratory activity in human EAhy926 cells measured at 10 mins interval for 12 hrs by time-lapse transmitted light microscopy.
Conditions: not given
For `O=C(OC[C@H]1O[C@@H](OC(=O)c2cc(O)c(O)c(O)c2)[C@@H](OC(=O)c2cc(O)c(O)c(O)c2)[C@@H](OC(=O)c2cc(O)c(O)c(O)c2)[C@@H]1OC(=O)c1cc(O)c(O)c(O)c1)c1cc(O)c(O)c(O)c1`, the IC50 lay in the range of 365 to 400 nM.

Test system in another data set: not listed separately
Nature of the data set: Toxicity in C57BL/6J mouse assessed as body weight loss at 10 mg/kg, ip. Type of data set: organism-based. To be noted: in vivo. The method, boiled down: (§1)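 C57BL/6J mice given 80 ng bFGF slow-release pellets in the cornea about 1.0 mm from the temporal limbus. Compound diluted 5:1 in saline, 10 mg/kg/day ip. Vehicle is DMSO/NMP/Tween/Cremophor in saline. Vessel area compared with vehicle by t-test (vehicle n = 9, treated n = 10). Body weight followed against vehicle-treated mice.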
Take `O=C(OC[C@H]1O[C@@H](OC(=O)c2cc(O)c(O)c(O)c2)[C@@H](OC(=O)c2cc(O)c(O)c(O)c2)[C@@H](OC(=O)c2cc(O)c(O)c(O)c2)[C@@H]1OC(=O)c1cc(O)c(O)c(O)c1)c1cc(O)c(O)c(O)c1`: the Activity result was “Non-Toxic”.

A further data set relates to Mus musculus. Nature of the data set: Inhibition of basic fibroblast growth factor-induced corneal angiogenesis in C57BL/6J mouse assessed as decrease in vessel area at 10 mg/kg administered intraperitoneally measured on 6th postoperative day relative to control. It is filed as functional. Conditions: ip. The essentials: as §1
As usually defined, the inhibition in vivo is the relative decrease from the control value, in per cent. Consider `O=C(OC[C@H]1O[C@@H](OC(=O)c2cc(O)c(O)c(O)c2)[C@@H](OC(=O)c2cc(O)c(O)c(O)c2)[C@@H](OC(=O)c2cc(O)c(O)c(O)c2)[C@@H]1OC(=O)c1cc(O)c(O)c(O)c1)c1cc(O)c(O)c(O)c1`, for which the inhibition in vivo at 10 mg/kg amounted to 20%.
